The list is not random: actives were taken first. Their share in the collection is about 3.5%.
ERAP1 inh: blocks human ERAP1 aminopeptidase activity. Q9NZ08. recombinant ERAP1, Leu-AMC fluorescence, 60 min. inhibition, % at 10.7 µM. 340,000 tested, 0.15% active;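 active = mean replicate inhibition of at least 30%, or all replicates individually reaching that 30% level; inactive = mean below 30% and not every replicate reaching it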
Target sequence (Q9NZ08 whole entry, looked up): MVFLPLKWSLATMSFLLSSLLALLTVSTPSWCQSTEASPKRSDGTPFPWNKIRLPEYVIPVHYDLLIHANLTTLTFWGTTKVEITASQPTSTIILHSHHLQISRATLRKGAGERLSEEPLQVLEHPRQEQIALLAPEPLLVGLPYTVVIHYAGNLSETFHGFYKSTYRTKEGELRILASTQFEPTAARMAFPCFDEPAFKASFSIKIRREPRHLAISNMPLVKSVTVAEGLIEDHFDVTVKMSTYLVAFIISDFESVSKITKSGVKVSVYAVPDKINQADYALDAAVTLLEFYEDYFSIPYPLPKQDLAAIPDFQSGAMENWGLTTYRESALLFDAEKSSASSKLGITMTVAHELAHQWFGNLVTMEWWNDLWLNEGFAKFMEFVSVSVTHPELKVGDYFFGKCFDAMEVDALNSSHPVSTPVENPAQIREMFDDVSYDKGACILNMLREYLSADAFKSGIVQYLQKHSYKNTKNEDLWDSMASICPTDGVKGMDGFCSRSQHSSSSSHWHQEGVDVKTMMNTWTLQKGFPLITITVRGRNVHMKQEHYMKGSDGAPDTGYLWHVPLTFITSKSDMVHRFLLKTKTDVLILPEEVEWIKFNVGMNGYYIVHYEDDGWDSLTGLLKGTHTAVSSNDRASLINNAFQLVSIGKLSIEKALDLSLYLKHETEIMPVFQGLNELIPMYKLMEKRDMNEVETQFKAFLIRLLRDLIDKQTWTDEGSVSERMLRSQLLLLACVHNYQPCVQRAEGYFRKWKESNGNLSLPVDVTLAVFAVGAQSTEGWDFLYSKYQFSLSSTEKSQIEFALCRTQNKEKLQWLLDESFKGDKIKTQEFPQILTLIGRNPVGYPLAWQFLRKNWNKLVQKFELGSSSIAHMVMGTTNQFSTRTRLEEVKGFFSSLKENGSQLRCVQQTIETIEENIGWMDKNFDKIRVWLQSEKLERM
Cneo AK release: causes C. neoformans cell lysis. 360,000 tested, 0.2% active. lysis activity, % at 15 µM. AID 651654. adenylate kinase release luminescence, 4 h; normalised: neutral wells 0, clomiphene wells 100;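 active = mean lysis activity across replicates of at least 80%, whatever share of replicates individually reach that level; inactive = mean lysis activity below 80%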
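Assay system: log-phase C. neoformans yeast / Quantity: yeast cell density of 5 × 10^6 cells/mL / Medium: fresh YPD growth medium / Compound: single dose / Timing: static 4 h at 37 °C with compound, 1 h detection / Measured by: adenylate kinase release luminescence / Read-out: lysis from increased AK signal / Benchmarks: Clomiphene as positive lysis control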
esBAF inh: blocks esBAF chromatin remodeling in mouse ES cells | reporter increase, % at 12.5 µM | 350,000 tested, 2% active | Bmi1-luciferase knock-in reporter, 24 h; 100% = twice the neutral-well signal; in the data active = activation above about 40%;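 also: a rise in the Bmi1 reporter signal indicates esBAF inhibition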
Wnt bcat act: Wnt/beta-catenin pathway activation; Wnt/beta-catenin reporter cell assay, activator, plate reader; activation, % at 9.35 µM; 300,000 tested, 1.2% active; AID 743398; in the data active = activation above about 30%, passing the limit was not always enough
MITF act: activators of MITF-driven TRPM1 promoter activity in SK-MEL-5 cells; activation, % at 12.5 µM; AID 588334; 300,000 tested, 0.75% active; SK-MEL-5 TRPM1-promoter luciferase, 24 h; % of positive control, neutral wells = 0;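 active = mean activation of at least 80% with every replicate also reaching 80%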
HIV Env fusion: HIV envelope-mediated fusion inhibition | HeLa-JRFL Env/CEM21 cell fusion, luciferase | inhibition, % at 12.3 µM | AID 651610 | 360,000 tested, 1.1% active;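 active = mean replicate inhibition score of at least 50 and every replicate individually at or above 50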
Each line names hits and unclear results; the compound was inactive in the other large screens.

COc1ccc([C@@H]2[C@@H]3C(=O)N(C(C)(C)C)C(=O)[C@@H]3[C@]3(Cc4ccccc4)C(=O)N(c4ccccc4)C(=O)N23)cc1	none
O=C(NCCc1c[nH]c2ccccc12)c1cc(Cl)c2c(c1)OCO2	esBAF inh 47, Wnt bcat act 36, MITF act 113
CCCc1cc(C(=O)Nc2nnc(C)s2)cs1	esBAF inh 50.3, MITF act 85.0 (no result: ERAP1 inh)
Cc1ccc(O)c(NC(=O)c2cc(-c3ccccc3Cl)on2)c1	esBAF inh 52.4 (no result: MITF act)
Cc1ccc(NC(=O)NC(=O)N(c2ccccc2)S(C)(=O)=O)cc1	esBAF inh 76 (no result: ERAP1 inh, Wnt bcat act, MITF act)
Cc1cc(C(=O)OCC(=O)N2CCc3ccccc32)c(C)o1	esBAF inh 49.8 (no result: Wnt bcat act, HIV Env fusion)
c1ccc(-n2nnc(-c3nccs3)n2)cc1	Wnt bcat act 40.0, MITF act inconclusive
COc1ccc(C(=O)Nc2ccc3ccccc3n2)cc1OC	esBAF inh 70.4 (no result: ERAP1 inh)
c1ccc(Nc2nc3ccccc3n3nnnc23)cc1	esBAF inh 74.6
O=C(C[C@@H]1CC[C@@H](NC(=O)CN2CCOCC2)[C@@H](CO)O1)NCCc1ccccc1	none (no result: Wnt bcat act, MITF act)
O=C(N/N=C/c1cccc(F)c1)c1c(O)c2ccccc2[nH]c1=O	none (no result: ERAP1 inh, Cneo AK release, esBAF inh)
CN1c2ccc(-c3ccccc3F)cc2[C@@H]2[C@@H](CCN2C(=O)NC2CCCCC2)[C@H]1CO	none (no result: Cneo AK release, esBAF inh, Wnt bcat act, MITF act)
COc1ccccc1OCc1nc2ccccc2n1C	esBAF inh 48
C[C@H](CO)N1C[C@H](C)[C@H](CN(C)CC2CCCCC2)OCCCC[C@H](C)Oc2ccc(NC(=O)C3CCCCC3)cc2C1=O	none (no result: Wnt bcat act, MITF act)
CCOc1ccc(N=c2scc(-c3ccc(OC)cc3)n2CCO)cc1	none (no result: ERAP1 inh)
COc1cccc(C2CC(c3ccc(C)cc3)n3nc(N)nc3N2)c1 (centres undefined)	HIV Env fusion 66 (no result: MITF act)
COc1ccc(C(=O)COc2ccc(F)cc2)c(O)c1	esBAF inh 67.8
C[C@H](CO)N1C[C@H](C)[C@H](CN(C)S(=O)(=O)c2ccc(F)cc2)Oc2ccc(N(C)C)cc2CC1=O	none (no result: Wnt bcat act, MITF act, HIV Env fusion)
O=C(O)CCn1c(=O)sc2ccccc21	none (no result: ERAP1 inh, MITF act)
CC(=NC1CC1)C1=C(O)c2ccccc2C1=O	MITF act 97.7 (no result: ERAP1 inh)
COc1ccc2c3c([nH]c2c1)[C@@H](CO)N(S(C)(=O)=O)CC31CCN(C(=O)c2ccccc2)CC1	none (no result: Cneo AK release, esBAF inh, Wnt bcat act, MITF act, HIV Env fusion)
COc1ccc(NC(=O)N(C)C[C@H]2OCCCC[C@@H](C)Oc3ccc(N(C)C)cc3C(=O)N([C@H](C)CO)C[C@H]2C)cc1	Cneo AK release 112 (no result: Wnt bcat act, MITF act)
Cc1nc(CCNS(=O)(=O)c2cccs2)cs1	none (no result: ERAP1 inh, Wnt bcat act, HIV Env fusion)
O=C(NCC1CCCO1)c1cc(-c2ccc(Cl)cc2Cl)on1 (centres undefined)	Wnt bcat act 36.6 (no result: ERAP1 inh, MITF act)
CN(C)CC1CCC/C(=C\c2ccc(OC(=O)/C=C/c3ccccc3)cc2)C1=O (centres undefined)	none (no result: Cneo AK release)
COc1ccc(C2=Nn3c(nnc3-c3ccccc3F)SC2)cc1OC1CCCC1	Wnt bcat act 36
O=C(Nc1nc(=O)c2ccccc2s1)c1ccc(Cl)cc1	none (no result: ERAP1 inh, MITF act, HIV Env fusion)
CC(=O)COc1ccc2c(c1C)O/C(=C\c1ccco1)C2=O	esBAF inh 61.3
COc1ccccc1-c1cc(C(=O)NC2CCCC2)no1	esBAF inh 46.0
Clc1ccc(-n2nnc(-c3cccnc3Cl)n2)cn1	esBAF inh 52, Wnt bcat act 41, MITF act 126
O=C(NNC(=O)c1ccccc1O)c1ccc(Br)cc1	none
CC(C)CC1C(=O)N(Cc2cn(CCC3OCCCO3)nn2)CCS(=O)(=O)N1Cc1ccc(-c2ccc(Cl)cc2)cc1 (centres undefined)	none (no result: Cneo AK release, MITF act, HIV Env fusion)
CCCN1[C@H](C(=O)NCc2ccccn2)[C@@H](CO)[C@@H]2Cn3c(ccc(C4=CCCC4)c3=O)[C@@H]21	none (no result: Wnt bcat act, MITF act, HIV Env fusion)
Cc1ccc(NC(=O)C2CCCN(C(=O)Nc3ccc(F)cc3)C2)cc1 (centres undefined)	none
COc1ccccc1-c1cn(CC[C@@H]2CC[C@@H](NC(=O)C3CCC3)[C@H](CO)O2)nn1	none (no result: Wnt bcat act, MITF act)
COc1cccc(CNc2nc3cc(-c4ccc(OC)c(OC)c4)sc3c(=O)n2C)c1	HIV Env fusion 60 (no result: MITF act)
O=C(CNc1ccccc1OC(F)F)N1CCc2ccccc21	MITF act 107.6 (no result: Cneo AK release, esBAF inh, Wnt bcat act)
O=C(Nc1ccc2ncccc2c1)Nc1ccc2ncccc2c1	esBAF inh inconclusive
CO[C@H](CN(C)S(=O)(=O)c1ccccc1)[C@@H](C)CN(C(=O)Nc1ccccc1F)[C@H](C)CO	none (no result: Wnt bcat act, MITF act, HIV Env fusion)
Clc1ccccc1-c1nc(-c2cccnc2)no1	none (no result: ERAP1 inh, Wnt bcat act, HIV Env fusion)
Cc1ccc(NC(=O)c2ccc(-n3cncn3)c([N+](=O)[O-])c2)cc1	none (no result: ERAP1 inh, Cneo AK release, esBAF inh, MITF act)
O=C(CSc1nc(CCC2CCCC2)nc2ccccc12)NCc1ccc2c(c1)OCO2	Cneo AK release 115.4
COc1cccc(NC(=O)N2CC(=O)N3[C@H](C2)[C@H](c2ccc(C4=CCCC4)cc2)[C@@H]3CO)c1	none (no result: Cneo AK release, esBAF inh, Wnt bcat act, MITF act, HIV Env fusion)
CCCNC(=O)[C@@H]1[C@@H](CO)[C@@H]2Cn3c(ccc(-c4cccc(OC)c4)c3=O)[C@H]1N2CC	none (no result: Cneo AK release, esBAF inh, Wnt bcat act, MITF act, HIV Env fusion)
Nc1ccc(Nc2nc(-c3cc4ccccc4oc3=O)cs2)cc1	esBAF inh 81 (no result: ERAP1 inh)
CCOC(=O)c1c(-c2ccccc2)cn2c(C)cc(C)nc12	esBAF inh 63
c1ccc(-c2ccc(-c3nc(-c4cccnc4)no3)cc2)cc1	Wnt bcat act inconclusive (no result: ERAP1 inh)
CC(C)N1CC(COc2ccc(Br)cc2)OC1=O (centres undefined)	none
O=[N+]([O-])c1ccc(N=NN(CCO)CCO)cc1	none (no result: Cneo AK release, esBAF inh)

High-throughput results: PubChem BioAssay, Broad Institute
